From ChEMBL document CHEMBL2380243, “Design and synthesis of 2-N-substituted indazolone derivatives as non-carboxylic acid glycogen synthase activators” (Bioorg Med Chem Lett, 2013)

Assays:
[1] = target: T1, Glycogen [starch] synthase, muscle (Homo sapiens) (UniProt P13807); test: Activation of human recombinant muscle GYS1 expressed in insect sf9 cells using glycogen and UDP-glucose as substrates at 75 uM by spectrophotometry relative to control
T1 sequence (whole entry): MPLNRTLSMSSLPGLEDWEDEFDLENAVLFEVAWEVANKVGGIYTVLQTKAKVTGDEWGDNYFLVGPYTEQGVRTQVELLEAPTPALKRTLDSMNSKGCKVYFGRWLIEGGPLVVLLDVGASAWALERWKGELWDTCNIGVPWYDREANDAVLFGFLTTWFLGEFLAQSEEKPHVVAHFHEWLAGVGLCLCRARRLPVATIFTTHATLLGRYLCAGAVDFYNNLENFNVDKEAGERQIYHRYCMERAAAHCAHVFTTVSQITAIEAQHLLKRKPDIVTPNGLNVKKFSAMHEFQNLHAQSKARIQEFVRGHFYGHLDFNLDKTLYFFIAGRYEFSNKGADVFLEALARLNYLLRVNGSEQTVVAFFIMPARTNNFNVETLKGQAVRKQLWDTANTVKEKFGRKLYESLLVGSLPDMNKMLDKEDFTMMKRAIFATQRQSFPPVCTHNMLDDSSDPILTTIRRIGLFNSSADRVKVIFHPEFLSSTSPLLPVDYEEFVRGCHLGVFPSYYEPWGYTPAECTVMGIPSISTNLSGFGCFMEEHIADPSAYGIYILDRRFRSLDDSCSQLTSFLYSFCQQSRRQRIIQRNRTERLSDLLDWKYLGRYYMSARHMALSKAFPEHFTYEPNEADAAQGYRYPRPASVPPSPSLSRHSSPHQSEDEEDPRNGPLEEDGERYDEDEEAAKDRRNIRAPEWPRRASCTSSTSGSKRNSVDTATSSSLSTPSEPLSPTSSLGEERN
In short: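 Same coupled GYS1 assay (sf9-derived human muscle enzyme, PK/LDH coupling, NADH absorbance at 340 nm read every 3 min over 15 min, room temperature). Activation is expressed as fold increase over control at the highest concentration tested.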

[2] = target: T1, Glycogen [starch] synthase, muscle (Homo sapiens); test: Activation of human recombinant muscle GYS1 expressed in insect sf9 cells using glycogen and UDP-glucose as substrates assessed as concentration required to 200% activation by spectrophotometry
In short: (§1)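 Recombinant human muscle GYS1 (partially purified from sf9 cells) is read in a pyruvate kinase/lactate dehydrogenase-coupled assay at room temperature. Compounds are diluted in 30 mM glycylglycine pH 7.3, 40 mM KCl, 20 mM MgCl2, 9.2% DMSO, ±20 mM glucose-6-phosphate. The substrate mix holds glycogen, UDP-glucose, PEP and NADH, all as solution concentrations. NADH loss is read at 340 nm every 3 min for 15 min. EC50 is half-maximal activation, SC200 is the concentration doubling activity, and dose-response runs are in triplicate.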

[3] = target: T2, Glycogen [starch] synthase, muscle (Homo sapiens, UniProt P13807); test: Activation of human recombinant muscle GYS1 expressed in insect sf9 cells using glycogen and UDP-glucose as substrates by spectrophotometry; in short: as §1
T2 sequence (P13807 whole entry): T1 sequence (whole entry)

[4] = Cmax in C57 mouse at 10 mg/kg, po; assay type: ADME, organism-based; design: dose 10 mg/kg, route oral; details: in vivo
In short: (§2)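 C57 mice get a single oral dose of 10 mg/kg as an aqueous suspension in 0.1 M phosphate buffer, pH 7.4, containing 10% PEG 400 by volume. Plasma exposure is measured and reported as Cmax and AUC.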

[5] = AUC in C57 mouse at 10 mg/kg, po; assay type: ADME, organism-based; design: dose 10 mg/kg, route oral; details: plasma; in short: as §2
Mus musculus = test: Drug metabolism in po dosed C57 mouse assessed as conversion to ortho-aminobenzoic acid in plasma; assay type: ADME, organism-based; details: in vivo

Row | Compound | fold change (FC) [1] | Activity [2] [µM] | EC50 [3] [nM] | Cmax [4] [ng/mL] | AUC [5] [ng·h/mL] | Drug metabolism (Mus musculus)
1 | COc1cc(F)c(F)cc1-c1ccc(OCc2cccc3c(=O)n(C[C@H](O)CO)[nH]c23)cc1 | 3.3 | 0.07 | 250 |  |  | 
2 | O=c1c2cccc(COc3ccc(-c4cc(F)c(F)cc4F)cc3)c2[nH]n1C[C@@H](O)CO | 3.3 | 0.32 | 680 |  |  | 
3 | COc1cc(F)c(F)cc1-c1ccc(OCc2cccc(C(=O)N(C)CC(=O)O)c2)cc1 | 6.8 |  | 100 |  |  | 
4 | O=c1c2cccc(COc3ccc(-c4cc(F)c(F)cc4F)cc3)c2[nH]n1-c1cccnc1 | 5.8 | 2.75 | 4010 |  |  | 
5 | COc1cc(F)c(F)cc1-c1ccc(OCc2cccc(C(=O)N(C)CC(O)CO)c2)cc1 (stereo unspecified) | 6.6 |  | 10300 |  |  | 
6 | O=c1c2cccc(COc3ccc(-c4cc(F)c(F)cc4F)cc3)c2[nH]n1C[C@H](O)CO | 3 | 0.41 | 580 |  |  | 
7 | O=c1c2cccc(COc3ccc(-c4cc(F)c(F)cc4Cl)cc3)c2[nH]n1C[C@@H](O)CO | 3.6 | 0.25 | 260 |  |  | 
8 | Cc1cc(F)c(F)cc1-c1ccc(OCc2cccc3c(=O)n(CC(=O)O)[nH]c23)cc1 | 3.7 | 0.33 | 420 |  |  | 
9 | O=C(O)Cn1[nH]c2c(COc3ccc(-c4cc(F)c(F)cc4F)cc3)cccc2c1=O | 3.6 | 0.69 | 1200 |  |  | 
10 | COc1cc(F)c(F)cc1-c1ccc(OCc2cccc3c(=O)n(-c4ccc(F)cc4)[nH]c23)cc1 | 2.8 | 2.01 | 1370 |  |  | 
11 | O=c1c2cccc(COc3ccc(-c4cc(F)c(F)cc4Cl)cc3)c2[nH]n1C[C@H](O)CO | 3.5 | 0.16 | 300 |  |  | 
12 | COc1cc(F)c(F)cc1-c1ccc(OCc2cccc3c(=O)n(C[C@@H](O)CO)[nH]c23)cc1 | 3.1 | 0.06 | 270 |  |  | 
13 | Cc1cc(F)c(F)cc1-c1ccc(OCc2cccc3c(=O)n(C)[nH]c23)cc1 | 3 | 0.13 | 240 |  |  | 
14 | O=C(O)[C@@H]1CCCN1C(=O)c1ccc(COc2ccc(-c3ccccc3)cc2)o1 | 5.8 |  | 15100 |  |  | 
15 | COCCn1[nH]c2c(COc3ccc(-c4cc(F)c(F)cc4F)cc3)cccc2c1=O | 3 | 0.52 | 790 |  |  | 

The remaining molecules from weak to strong by EC50 [3], led by results:

Row | fold change (FC) [1] | Activity [2] [µM] | EC50 [3] [nM] | Cmax [4] [ng/mL] | AUC [5] [ng·h/mL] | Drug metabolism (Mus musculus) | Compound
16 | 7.3 |  | 4100 |  |  |  | COc1cc(F)c(F)cc1-c1ccc(OCc2cccc(C(=O)N(C)CCO)c2)cc1
17 | 6.1 | 1.14 | 1860 |  |  |  | O=c1c2cccc(COc3ccc(-c4cc(F)c(F)cc4Cl)cc3)c2[nH]n1-c1cccnc1
18 | 6.8 | 0.49 | 1780 | 254 | 746 |  | Cn1[nH]c2c(COc3ccc(-c4cc(F)c(F)cc4F)cc3)cccc2c1=O
19 | 2.5 | 1.86 | 1470 |  |  |  | Cc1cc(F)c(F)cc1-c1ccc(OCc2cccc3c(=O)n(-c4ccc(F)cc4)[nH]c23)cc1
20 | 4 | 0.41 | 1000 |  |  | Active | O=c1o[nH]c2c(COc3ccc(-c4cc(F)c(F)cc4F)cc3)cccc12
21 | 5.5 | 0.22 | 770 | 1350 | 3590 |  | O=c1c2cccc(COc3ccc(-c4cc(F)c(F)cc4F)cc3)c2[nH]n1CCO
22 | 4.4 | 0.11 | 370 |  |  |  | COCCn1[nH]c2c(COc3ccc(-c4cc(F)c(F)cc4OC)cc3)cccc2c1=O
23 | 3.3 | 0.11 | 340 |  |  |  | Cc1cc(F)c(F)cc1-c1ccc(OCc2cccc3c(=O)n(C[C@H](O)CO)[nH]c23)cc1
24 | 5.4 | 0.07 | 320 |  |  |  | COc1cc(F)c(F)cc1-c1ccc(OCc2cccc3c(=O)n(C)[nH]c23)cc1
25 | 3 | 0.1 | 230 |  |  |  | Cc1cc(F)c(F)cc1-c1ccc(OCc2cccc3c(=O)n(C[C@@H](O)CO)[nH]c23)cc1
26 | 3.2 | 0.06 | 200 |  |  |  | COc1cc(F)c(F)cc1-c1ccc(OCc2cccc3c(=O)n(CC(=O)O)[nH]c23)cc1
27 | 5.4 |  | 140 |  |  |  | COc1cc(F)c(F)cc1-c1ccc(OCc2cccc(C(=O)N3CCC[C@H]3C(=O)O)c2)cc1
